Paper PMC8404148 (Endocrine-related cancer, 2021)

Columns and labels:
MCF-7 cells = details: read-out: IC50 for suppressing MCF-7 cell growth, ref Wang et al. 2014; cited from earlier work
4013 PDX organoids = assay: Breast cancer PDX organoid growth, 4013 line; assay type: cell-based, human; details: SI-12 10 nM, BEZ235 2 nM, two weeks
Method in brief: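 Organoids derived from the 4013 PDX tumour, which came from a patient with triple-negative infiltrating ductal carcinoma. The tumour was passaged in mice eight times before use.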

5097 PDX organoids = assay: Breast cancer PDX organoid growth, 5097 line; assay type: cell-based, human; details: 10 nM single agent, two weeks, vs vehicle

C[C@]12CC[C@H](O)C[C@H]1CC[C@@H]1[C@@H]2CC[C@]2(C)[C@@H](c3ccc(=O)oc3)CC[C@]12O [bufalin]
IC50 (MCF-7 cells): 3.2 nM

Cn1c(=O)n(-c2ccc(C(C)(C)C#N)cc2)c2c3cc(-c4cnc5ccccc5c4)ccc3ncc21 [BEZ235]
organoid formation, single compound (4013 PDX organoids): could repress organoid formation

CCN1CCN(Cc2ccc(Nc3ncc(F)c(-c4cc(F)c5nc(C)n(C(C)C)c5c4)n3)nc2)CC1 [Abemaciclib]
organoid numbers (5097 PDX organoids): reduced organoid numbers
